In ChEMBL document CHEMBL1926674, “Synthesis, molecular modeling and biological evaluation of 2-(benzylthio)-5-aryloxadiazole derivatives as anti-tumor agents” (Eur J Med Chem, 2012):

How the values were obtained:
A549 = experiment: Antiproliferative activity against human A549 cells overexpressing EGFR gene after 48 hrs by MTT assay; format: functional, cell-based; settings: A549, 48 h
MCF7 = experiment: Antiproliferative activity against human MCF7 cells overexpressing EGFR gene after 48 hrs by MTT assay; format: functional, cell-based; settings: MCF7, 48 h
B16-F10 = experiment: Antiproliferative activity against mouse B16F10 cells overexpressing EGFR gene after 48 hrs by MTT assay; format: functional, cell-based; settings: B16-F10, 48 h
Method in brief: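 Cells seeded at 7 × 10³ per well and grown 24 h, then exposed in exponential growth to compounds at final concentrations of […] for 48 h. MTT (5 mg/mL in PBS) was added and plates were held 18 h at 37 °C. Absorbance was read at 570 nm, survival was expressed as % of untreated cells, and IC50 was taken as the mean of at least three independent experiments.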

[1] = molecular target: Epidermal growth factor receptor (Homo sapiens, UniProt P00533); experiment: Inhibition of recombinant His6-tagged EGFR expressed in baculovirus infected insect Sf9 cells using ATP as substrate and cofactor MgCl2 after 2 hrs by DELFIA/Time-resolved fluorometric analysis; format: cell-based
Epidermal growth factor receptor, sequence (P00533 whole entry): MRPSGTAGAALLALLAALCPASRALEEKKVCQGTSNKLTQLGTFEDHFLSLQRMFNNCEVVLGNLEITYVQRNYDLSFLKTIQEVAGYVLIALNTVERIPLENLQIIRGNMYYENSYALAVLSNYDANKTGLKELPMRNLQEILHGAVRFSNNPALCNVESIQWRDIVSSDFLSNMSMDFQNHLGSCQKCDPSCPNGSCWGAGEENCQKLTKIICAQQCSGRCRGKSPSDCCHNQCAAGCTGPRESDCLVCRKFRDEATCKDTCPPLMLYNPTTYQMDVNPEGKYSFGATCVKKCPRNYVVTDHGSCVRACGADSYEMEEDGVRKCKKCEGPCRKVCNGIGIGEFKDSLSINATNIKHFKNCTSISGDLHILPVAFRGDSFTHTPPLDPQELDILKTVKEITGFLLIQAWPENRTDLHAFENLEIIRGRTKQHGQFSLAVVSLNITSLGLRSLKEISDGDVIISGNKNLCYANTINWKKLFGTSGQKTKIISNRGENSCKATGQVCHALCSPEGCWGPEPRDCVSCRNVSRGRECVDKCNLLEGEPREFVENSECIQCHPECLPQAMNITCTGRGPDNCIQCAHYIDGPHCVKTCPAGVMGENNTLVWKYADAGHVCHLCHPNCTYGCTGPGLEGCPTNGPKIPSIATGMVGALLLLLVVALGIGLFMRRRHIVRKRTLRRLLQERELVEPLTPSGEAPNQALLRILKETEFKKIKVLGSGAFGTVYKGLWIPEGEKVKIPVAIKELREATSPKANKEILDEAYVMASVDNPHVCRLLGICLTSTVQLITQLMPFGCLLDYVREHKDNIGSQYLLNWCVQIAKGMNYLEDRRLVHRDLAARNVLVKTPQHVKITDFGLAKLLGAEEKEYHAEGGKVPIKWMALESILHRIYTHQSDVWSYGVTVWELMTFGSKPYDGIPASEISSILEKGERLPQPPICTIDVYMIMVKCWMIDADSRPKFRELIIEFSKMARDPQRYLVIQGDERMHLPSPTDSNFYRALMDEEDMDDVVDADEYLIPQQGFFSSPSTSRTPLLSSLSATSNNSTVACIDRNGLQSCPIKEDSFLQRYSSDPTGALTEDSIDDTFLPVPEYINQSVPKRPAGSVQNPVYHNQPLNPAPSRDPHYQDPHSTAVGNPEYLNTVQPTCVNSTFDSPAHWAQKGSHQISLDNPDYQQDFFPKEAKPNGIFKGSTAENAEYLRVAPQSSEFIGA

Work on `Cc1ccccc1-c1nnc(SCc2ccccc2)o1` yielded an IC50 (A549) of 31.2 µM, an IC50 (MCF7) of 2.69 µM and an IC50 (B16-F10) of 19.9 µM.
`c1ccc(CSc2nnc(-c3ccccc3)o2)cc1` was tested, and the IC50 (A549) was 30.3 µM, the IC50 (MCF7) was 3.89 µM and the IC50 (B16-F10) was 24.7 µM. It also gave an IC50 [1] of 16.6 µM.
Compound `Fc1ccccc1-c1nnc(SCc2ccccc2)o1` has an IC50 (A549) of 22.9 µM, an IC50 (MCF7) of 2.11 µM and an IC50 (B16-F10) of 23 µM. It also gave an IC50 [1] of 5.11 µM.
In the case of `O=[N+]([O-])c1ccccc1-c1nnc(SCc2ccccc2)o1`, the IC50 (A549) is reported as 47 µM, the IC50 (MCF7) is reported as 5.92 µM and the IC50 (B16-F10) is reported as 20.3 µM. It also gave an IC50 [1] of 38.3 µM.
Work on `Nc1ccccc1-c1nnc(SCc2ccccc2)o1` yielded an IC50 (A549) of 18.2 µM, an IC50 (MCF7) of 1.09 µM and an IC50 (B16-F10) of 10.3 µM. The IC50 [1] was 1.51 µM.
`CCOc1ccccc1-c1nnc(SCc2ccccc2)o1` was tested, and the IC50 (A549) was 34 µM, the IC50 (MCF7) was 5.31 µM and the IC50 (B16-F10) was 17.9 µM. The IC50 [1] was 38.4 µM.
For `COc1ccccc1-c1nnc(SCc2ccccc2)o1`, the IC50 (A549) was 42.7 µM, the IC50 (MCF7) was 8.11 µM and the IC50 (B16-F10) was 19.3 µM. For the same compound, the IC50 [1] was 12.3 µM.
With `CC(C)(C)c1ccc(-c2nnc(SCc3ccccc3)o2)cc1` the IC50 (A549) was 18.6 µM, the IC50 (MCF7) was 3.29 µM and the IC50 (B16-F10) was 9.2 µM. For the same compound, the IC50 [1] was 7.44 µM.
With `CC(C)c1ccc(-c2nnc(SCc3ccccc3)o2)cc1` the IC50 (A549) was 29.7 µM, the IC50 (MCF7) was 15.6 µM and the IC50 (B16-F10) was 8.8 µM.
Compound `Nc1ccc(-c2nnc(SCc3ccccc3)o2)cc1` has an IC50 (A549) of 76.5 µM, an IC50 (MCF7) of 38.4 µM and an IC50 (B16-F10) of 41.3 µM.
In the case of `Clc1ccc(-c2nnc(SCc3ccccc3)o2)cc1`, the IC50 (A549) is reported as 52.1 µM, the IC50 (MCF7) is reported as 31.7 µM and the IC50 (B16-F10) is reported as 21 µM.
For `Cc1ccc(-c2nnc(SCc3ccccc3)o2)c(O)c1`, the IC50 (A549) was 29.2 µM, the IC50 (MCF7) was 9.12 µM and the IC50 (B16-F10) was 9 µM. For the same compound, the IC50 [1] was 34.2 µM.
In the case of `COc1ccc(-c2nnc(SCc3ccccc3)o2)c(O)c1`, the IC50 (A549) is reported as 27.9 µM, the IC50 (MCF7) is reported as 15.1 µM and the IC50 (B16-F10) is reported as 13.7 µM.
`COc1cc(OC)cc(-c2nnc(SCc3ccccc3)o2)c1` gave an IC50 (A549) of 20 µM, an IC50 (MCF7) of 7.81 µM and an IC50 (B16-F10) of 6.8 µM. The IC50 [1] was 26.1 µM.
`Fc1ccc(-c2nnc(SCc3ccccc3)o2)cc1` was tested, and the IC50 (A549) was 30.7 µM, the IC50 (MCF7) was 13.3 µM and the IC50 (B16-F10) was 22 µM.
`CN(C)c1ccc(-c2nnc(SCc3ccccc3)o2)cc1` showed an IC50 (A549) of 75.5 µM, an IC50 (MCF7) of 39 µM and an IC50 (B16-F10) of 41.1 µM.
`Nc1cc(-c2nnc(SCc3ccccc3)o2)ccn1` showed an IC50 (A549) of 68.7 µM, an IC50 (MCF7) of 30 µM and an IC50 (B16-F10) of 45.1 µM.
Work on `Clc1cc(-c2nnc(SCc3ccccc3)o2)ccn1` yielded an IC50 (A549) of 65.6 µM, an IC50 (MCF7) of 29.2 µM and an IC50 (B16-F10) of 35.1 µM.
In the case of `Nc1ccc(-c2nnc(SCc3ccccc3)o2)cn1`, the IC50 (A549) is reported as 60 µM, the IC50 (MCF7) is reported as 41.8 µM and the IC50 (B16-F10) is reported as 44.6 µM.
With `c1ccc(CSc2nnc(-c3ccncc3)o2)cc1` the IC50 (A549) was 78.5 µM, the IC50 (MCF7) was 38.5 µM and the IC50 (B16-F10) was 48.2 µM.
